According to ChEMBL document CHEMBL5029154, “Design, Synthesis, and Biological Evaluation of Organic Nitrite (NO2-) Donors as Potential Anticerebral Ischemia Agents” (J Med Chem, 2021):
The source made the active and inactive calls. No cut-off for these calls is given here.

Experiments:
Cortical neurone [1] = assay: Neuroprotective activity against in OGD/R-induced Sprague-Dawley rat cortical neuron injury assessed as cell viability pretreated at 1.8 uM for 24 hrs followed by subjected to OGD for 2 hrs measured after 24 hrs under normoxic condition; assay type: functional, tissue-based
Method in brief: (§1)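 Cortical neurons were isolated from SD rat cortex by enzymatic digestion, plated on poly-lysine in 10% FBS DMEM, and pretreated 24 h at 1.8 μM in basal medium with 2% B27. OGD was run in glucose/FBS-free DMEM under 1% O₂, followed by 24 h reoxygenation in 10% FBS DMEM. Viability was read by MTT; apoptosis was also assessed. Three independent experiments.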

[2] = Drug metabolism assessed as nitric oxide release in presence of bovine plasma at 200 uM measured after 1 hr by Griess reagent based assay; assay type: ADME, cell-free, Bos taurus; conditions: cattle
Cortical neurone [3] = assay: Induction of Nrf2 protein level in OGD/R-induced rat primary cortical neuron pretreated at 1.8 uM for 24 hrs followed by subjected to OGD for 2 hrs measured after 24 hrs under normoxic condition by Western blot analysis; assay type: functional, tissue-based
Method in brief: (§2)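 Primary rat cortical neurons were pretreated with 1.8 μM compound for 24 h, given 2 h OGD, then 24 h normoxic culture. Nrf2, HO-1 and NQO1 mRNA were measured by RT-qPCR. Cytoplasmic and nuclear protein (30 μg/lane) were blotted for Nrf2, with lamin A and β-actin as references, and quantified by densitometry as the nuclear:cytoplasmic ratio. Three independent experiments, mean ± SD.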

HUVEC = assay: Angiogenesis activity in HUVEC cells assessed as increase in tube formation at 1.8 uM measured after 8 hrs by inverted microscopy; assay type: functional, cell-based; conditions: Homo sapiens
Method in brief: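 Early-passage HUVECs (passages 2–6), grown in DMEM with 10% FBS, glutamine, pyruvate and antibiotics, were seeded at 8 × 10⁴ cells/well on Matrigel. They were exposed to vehicle or compound for 8 h at 37 °C, 5% CO₂. Tubes were counted under an inverted microscope.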

[4] = Neuroprotective activity against in OGD/R-induced rat cortical neuron apoptosis assessed as late apoptotic cells pretreated at 1.8 uM for 24 hrs followed by subjected to OGD for 2 hrs measured after 24 hrs under normoxic condition by PI/FITC-H staining based flow cytometry (reference value: 6.31%); assay type: functional, Cortical neurone
[5] = Neuroprotective activity against in OGD/R-induced rat primary cortical neuron apoptosis assessed as viable cells pretreated at 1.8 uM for 24 hrs followed by subjected to OGD for 2 hrs measured after 24 hrs under normoxic condition by PI/FITC-H staining based flow cytometry (reference value: 31.55%); assay type: functional; conditions: Cortical neurone, read-out: Activity; method in brief: as §1
[6] = Neuroprotective activity against in OGD/R-induced rat cortical neuron apoptosis assessed as early apoptotic cells pretreated at 1.8 uM for 24 hrs followed by subjected to OGD for 2 hrs measured after 24 hrs under normoxic condition by PI/FITC-H staining based flow cytometry (reference value: 58.46%); assay type: functional, Cortical neurone
Cortical neurone [7] = assay: Effect on Nrf2 mRNA transcript level in OGD/R-induced rat primary cortical neuron pretreated at 1.8 uM for 24 hrs followed by subjected to OGD for 2 hrs measured after 24 hrs under normoxic condition by RT-qPCR analysis; assay type: functional, tissue-based; method in brief: as §2
Cortical neurone [8] = assay: Neuroprotective activity against in OGD/R-induced rat cortical neuron cytotoxicity assessed as decrease in cell viability pretreated at 1.8 uM for 24 hrs followed by subjected to OGD for 2 hrs measured after 24 hrs under normoxic condition by MTT assay; assay type: functional, tissue-based
Method in brief: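 Primary rat cortical neurons from enzymatically digested cortex, plated on poly-lysine in DMEM/10% FBS for 4 h. Pretreated 24 h in neuron basal medium with 2% B27, then glucose/FBS-free DMEM at 1% O2. Returned to 10% FBS DMEM under normoxia for 24 h. Viability by MTT; three independent experiments, mean SD.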

[9] = Neuroprotective activity against in OGD/R-induced rat cortical neuron apoptosis assessed as necrotic cells pretreated at 1.8 uM for 24 hrs followed by subjected to OGD for 2 hrs measured after 24 hrs under normoxic condition by PI/FITC-H staining based flow cytometry (reference value: 3.68%); assay type: functional, Cortical neurone
Cortical neurone [10] = assay: Induction of HO-1 mRNA transcript level in OGD/R-induced rat primary cortical neuron pretreated at 1.8 uM for 24 hrs followed by subjected to OGD for 2 hrs measured after 24 hrs under normoxic condition by RT-qPCR analysis; assay type: functional, tissue-based; method in brief: as §2
Cortical neurone [11] = assay: Induction of NQO1 mRNA transcript level in OGD/R-induced rat primary cortical neuron pretreated at 1.8 uM for 24 hrs followed by subjected to OGD for 2 hrs measured after 24 hrs under normoxic condition by RT-qPCR analysis; assay type: functional, tissue-based; method in brief: as §2

What does the source list for `N#C/C(=C\c1ccccc1)C[N+](=O)[O-]`?
Activity (Cortical neurone [1]): Active; Drug metabolism [2]: Metabolite_Detected

For `O=C1CCCC=C1C[N+](=O)[O-]`, which Drug metabolism [2] is on record?
Its Drug metabolism is “Metabolite_Detected”.

Which Activity (Cortical neurone [1]) does the source give for `O=[N+]([O-])C/C(=C\c1ccccc1)[N+](=O)[O-]` here?
The Activity was “Active”.

And the Drug metabolism [2]?
The Drug metabolism was “Metabolite_Detected”.

Which Activity (Cortical neurone [3]) does the source give for `C/C(=C\c1ccccc1)C(=O)c1ccccc1` here?
The Activity was “Active”.

And the Activity (HUVEC)?
The Activity was “inactive”.

Which Activity (Cortical neurone [3]) does the source give for `O=N[O-].[Na+]` [SODIUM NITRITE] here?
The Activity was “inactive”.

And the Activity [4]?
The Activity was 2.47%.

What about the viability at 1.8 µM [5] of the same molecule?
The viability at 1.8 µM was 46.9%.

And the Activity [6]?
The Activity was 50.12%.

And the Activity (Cortical neurone [7])?
Its Activity is “inactive”.

And the Activity (Cortical neurone [8])?
Its Activity is “inactive”.

And the Activity [9]?
The Activity was 0.51%.

For `CC(C)(C)c1cc(O)ccc1O` [E319], which Activity (Cortical neurone [3]) is on record?
Its Activity is “Active”.

What about the Activity [4] of the same molecule?
Its Activity is 1.4%.

What about the viability at 1.8 µM [5] of the same molecule?
The viability at 1.8 µM was 84%.

And the Activity (Cortical neurone [10])?
The Activity was “Active”.

And the Activity [6]?
The Activity was 13.91%.

What about the Activity (Cortical neurone [7]) of the same molecule?
Its Activity is “inactive”.

And the Activity (Cortical neurone [11])?
Its Activity is “Active”.

And the Activity [9]?
Its Activity is 0.84%.

Which Activity (Cortical neurone [1]) does the source give for `COC(=O)/C(=C/c1ccccc1)C[N+](=O)[O-]` here?
Its Activity is “Active”.

What about the Drug metabolism [2] of the same molecule?
Its Drug metabolism is “Metabolite_Detected”.
